Laboratory results taken from ChEMBL document CHEMBL1156300, “Identification of pyridazino[4,5-b]indolizines as selective PDE4B inhibitors” (Bioorg Med Chem Lett, 2010).

Key:
[1] = biological target: T1, 3',5'-cyclic-AMP phosphodiesterase 4B (Homo sapiens, UniProt Q07343); test: Displacement of [methyl-3H]rolipram from PDE4B3 expressed in CHO cells after 1 hr by scintillation counting; assay type: cell-based
[2] = Selectivity ratio Ki for PDE4D4 to Ki for PDE4B3
Procedure, shortened: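 Ki ratio, PDE4D over PDE4B, from [3H]-rolipram displacement in CHO lysates expressing PDE4D4 or PDE4B3 (2.5 nM radioligand, 30 °C for 1 h, Cheng–Prusoff Ki).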

[3] = biological target: T2, 3',5'-cyclic-AMP phosphodiesterase 4D (Homo sapiens, UniProt Q08499); test: Displacement of [methyl-3H]rolipram from PDE4D4 expressed in CHO cells after 1 hr by scintillation counting; assay type: cell-based
T2 sequence (Q08499 whole entry): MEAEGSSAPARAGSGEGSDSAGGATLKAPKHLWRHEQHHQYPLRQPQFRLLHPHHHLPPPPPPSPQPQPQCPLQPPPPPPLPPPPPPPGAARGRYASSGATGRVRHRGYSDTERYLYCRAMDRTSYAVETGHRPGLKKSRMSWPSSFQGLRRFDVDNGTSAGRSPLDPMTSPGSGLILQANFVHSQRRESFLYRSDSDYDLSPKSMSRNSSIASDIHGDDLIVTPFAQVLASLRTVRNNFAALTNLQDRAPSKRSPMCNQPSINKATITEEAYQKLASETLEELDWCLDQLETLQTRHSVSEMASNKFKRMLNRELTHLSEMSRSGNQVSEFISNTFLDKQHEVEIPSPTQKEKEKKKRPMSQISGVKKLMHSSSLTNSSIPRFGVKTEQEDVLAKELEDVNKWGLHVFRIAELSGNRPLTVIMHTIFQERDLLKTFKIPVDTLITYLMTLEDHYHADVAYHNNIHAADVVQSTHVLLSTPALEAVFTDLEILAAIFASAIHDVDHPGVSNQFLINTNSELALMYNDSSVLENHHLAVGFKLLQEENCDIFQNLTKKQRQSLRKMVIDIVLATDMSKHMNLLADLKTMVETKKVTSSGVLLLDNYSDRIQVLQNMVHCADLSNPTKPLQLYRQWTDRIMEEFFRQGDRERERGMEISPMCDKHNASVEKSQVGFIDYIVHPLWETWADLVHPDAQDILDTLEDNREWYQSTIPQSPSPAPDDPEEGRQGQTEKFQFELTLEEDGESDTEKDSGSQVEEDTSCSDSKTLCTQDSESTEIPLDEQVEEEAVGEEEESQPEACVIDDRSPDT

[4] = biological target: T2, 3',5'-cyclic-AMP phosphodiesterase 4D; test: Inhibition of PDE4D4 expressed in CHO cells assessed as isoproterenol-induced [125I]cAMP accumulation after 15 mins by scintillation counting; assay type: cell-based
[5] = biological target: T1, 3',5'-cyclic-AMP phosphodiesterase 4B; test: Inhibition of PDE4B3 expressed in CHO cells assessed as isoproterenol-induced [125I]cAMP accumulation after 15 mins by scintillation counting; assay type: cell-based
[6] = Inhibition of PDE3
[7] = biological target: Voltage-gated inwardly rectifying potassium channel KCNH2 (Homo sapiens, UniProt Q12809); test: Inhibition of human ERG
Voltage-gated inwardly rectifying potassium channel KCNH2, sequence (Q12809 whole entry): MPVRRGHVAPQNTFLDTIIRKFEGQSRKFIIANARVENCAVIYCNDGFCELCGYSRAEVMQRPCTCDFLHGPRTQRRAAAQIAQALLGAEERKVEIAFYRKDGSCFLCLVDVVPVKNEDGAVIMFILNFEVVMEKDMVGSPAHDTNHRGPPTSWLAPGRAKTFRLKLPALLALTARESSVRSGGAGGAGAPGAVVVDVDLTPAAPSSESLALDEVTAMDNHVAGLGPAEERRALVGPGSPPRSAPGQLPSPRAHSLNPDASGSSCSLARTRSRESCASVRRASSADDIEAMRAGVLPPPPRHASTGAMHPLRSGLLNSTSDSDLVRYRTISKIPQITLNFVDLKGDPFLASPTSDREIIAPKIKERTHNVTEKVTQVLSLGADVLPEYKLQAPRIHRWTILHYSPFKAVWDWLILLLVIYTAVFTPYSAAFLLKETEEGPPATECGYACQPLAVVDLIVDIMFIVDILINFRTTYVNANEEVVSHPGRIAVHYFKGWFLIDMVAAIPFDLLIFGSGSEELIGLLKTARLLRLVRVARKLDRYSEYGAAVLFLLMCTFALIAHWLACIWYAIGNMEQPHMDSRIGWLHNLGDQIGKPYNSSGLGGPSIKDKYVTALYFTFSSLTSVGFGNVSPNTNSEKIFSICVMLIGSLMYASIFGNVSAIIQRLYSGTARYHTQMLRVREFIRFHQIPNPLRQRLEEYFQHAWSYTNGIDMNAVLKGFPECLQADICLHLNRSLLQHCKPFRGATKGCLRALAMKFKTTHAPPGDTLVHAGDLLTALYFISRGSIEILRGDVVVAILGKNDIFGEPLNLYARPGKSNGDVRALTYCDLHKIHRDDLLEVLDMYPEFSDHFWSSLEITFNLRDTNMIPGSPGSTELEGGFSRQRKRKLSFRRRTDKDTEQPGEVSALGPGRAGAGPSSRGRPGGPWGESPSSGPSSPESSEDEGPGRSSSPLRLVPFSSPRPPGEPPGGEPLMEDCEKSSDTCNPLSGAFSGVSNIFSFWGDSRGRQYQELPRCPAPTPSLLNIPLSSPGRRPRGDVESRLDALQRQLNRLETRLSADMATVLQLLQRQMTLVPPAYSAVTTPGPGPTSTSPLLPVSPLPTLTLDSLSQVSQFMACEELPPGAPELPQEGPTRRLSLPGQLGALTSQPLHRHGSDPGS

[8] = Inhibition of PDE5
[9] = Inhibition of PDE2
[10] = Inhibition of PDE6
[11] = Selectivity ratio of IC50 for PDE4A to IC50 for PDE4B3
[12] = Selectivity ratio of IC50 for PDE4C to IC50 for PDE4B3
[13] = Inhibition of PDE1

T1 sequence (Q07343 whole entry): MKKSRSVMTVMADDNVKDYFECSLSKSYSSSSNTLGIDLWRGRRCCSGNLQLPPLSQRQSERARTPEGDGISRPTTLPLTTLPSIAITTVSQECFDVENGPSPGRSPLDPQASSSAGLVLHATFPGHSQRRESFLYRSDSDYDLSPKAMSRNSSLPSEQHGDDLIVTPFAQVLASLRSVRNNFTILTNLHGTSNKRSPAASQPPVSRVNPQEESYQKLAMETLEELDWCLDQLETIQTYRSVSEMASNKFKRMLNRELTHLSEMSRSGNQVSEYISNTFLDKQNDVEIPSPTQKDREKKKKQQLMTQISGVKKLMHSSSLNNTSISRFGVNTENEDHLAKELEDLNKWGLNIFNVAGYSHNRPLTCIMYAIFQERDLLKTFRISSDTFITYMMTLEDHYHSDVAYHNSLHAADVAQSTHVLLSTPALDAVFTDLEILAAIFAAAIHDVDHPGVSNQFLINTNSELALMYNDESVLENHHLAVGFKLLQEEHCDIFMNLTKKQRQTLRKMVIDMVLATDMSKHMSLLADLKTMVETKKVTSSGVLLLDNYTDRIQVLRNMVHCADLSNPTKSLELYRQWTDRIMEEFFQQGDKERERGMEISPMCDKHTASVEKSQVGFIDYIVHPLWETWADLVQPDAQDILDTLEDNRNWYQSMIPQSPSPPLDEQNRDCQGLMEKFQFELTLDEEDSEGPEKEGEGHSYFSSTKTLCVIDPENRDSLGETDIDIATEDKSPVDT

| Compound | Ki [1] [µM] | Ratio Ki [2] | Ki [3] [µM] | further results |
| --- | --- | --- | --- | --- |
| CC(=O)N1CCN(CCCNc2nnc(-c3cccc(F)c3)c3c2cc2ccccn23)CC1 | 1.9 | > 53 | > 100 |  |
| Cn1cccc1C(=O)N1CCN(CCCNc2nnc(-c3cccc(F)c3)c3c2cc2ccccn23)CC1 | 5.2 | 12 | 65 |  |
| Cc1cc2c(NCCCN3CCN(C(=O)c4cncs4)CC3)nnc(-c3cccc([N+](=O)[O-])c3)c2n1C | 0.222 | 57 | 12.7 |  |
| Cc1cccc(-c2nnc(NCCCN3CCN(c4ncccn4)CC3)c3cc4ccccn4c23)c1 | 4.3 | 13 | 54.4 |  |
| Cc1cc2c(NCCCN3CCN(C(=O)c4ccccn4)CC3)nnc(-c3cccc([N+](=O)[O-])c3)c2n1C | 0.238 | 48 | 11.5 |  |
| O=C(c1ccccn1)N1CCN(CCCNc2nnc(-c3cccc(F)c3)c3c2cc2ccccn23)CC1 | 0.241 | 75 | 18 |  |
| Cc1cc2c(NCCCN3CCN(C(=O)c4cccnc4)CC3)nnc(-c3cccc([N+](=O)[O-])c3)c2n1C | 0.432 | 35 | 15.3 |  |
| Brc1cccc(-c2nnc(NCCCN3CCN(c4ncccn4)CC3)c3cc4ccccn4c23)c1 | 1.44 | 12 | 17.5 |  |
| Cc1cc2c(NCCCN3CCN(C(=O)c4ccno4)CC3)nnc(-c3cccc([N+](=O)[O-])c3)c2n1C | 5.08 | > 20 | > 100 |  |
| Cc1cc2c(NCCCN3CCN(C(=O)c4ncccn4)CC3)nnc(-c3cccc([N+](=O)[O-])c3)c2n1C | 1 | > 100 | > 100 |  |
| Clc1cccc(-c2nnc(NCCCN3CCN(c4ncccn4)CC3)c3cc4ccccn4c23)c1 | 2.01 | 7 | 14.2 |  |
| Fc1cccc(-c2nnc(NCCCN3CCN(c4ncccn4)CC3)c3cc4ccccn4c23)c1 | 2.7 | 29 | 83 |  |
| Cc1cc2c(NCCCN3CCN(C(=O)c4cnccn4)CC3)nnc(-c3cccc([N+](=O)[O-])c3)c2n1C | 0.077 | 58 | 4.44 |  |
| O=[N+]([O-])c1cccc(-c2nnc(NCCCN3CCN(c4ncccn4)CC3)c3cc4ccccn4c23)c1 | 0.21 | 11 | 2.4 |  |
| O=C(C1CCCC1)N1CCN(CCCNc2nnc(-c3cccc(F)c3)c3c2cc2ccccn23)CC1 | 14 | 4 | 61 |  |
| O=C(c1cccnc1)N1CCN(CCCNc2nnc(-c3cccc(F)c3)c3c2cc2ccccn23)CC1 | 0.413 | 46 | 19 |  |
| O=C(c1ccccc1)N1CCN(CCCNc2nnc(-c3cccc(F)c3)c3c2cc2ccccn23)CC1 | 2.7 | 8 | 22.2 |  |
| c1ccc(-c2nnc(NCCCN3CCN(c4ncccn4)CC3)c3cc4ccccn4c23)cc1 | 2.6 | 23 | 59 | IC50 [4]: > 100 µM; IC50 [5]: 13.2 µM |
| O=C(c1cnccn1)N1CCN(CCCNc2nnc(-c3cccc([N+](=O)[O-])c3)c3c2cc2ccccn23)CC1 | 0.0056 | 26 | 0.147 | IC50 [6]: > 10 µM; inhibition (INH) [7]: Active; IC50 [4]: 4.9 µM; IC50 [8]: > 10 µM; IC50 [9]: > 10 µM; IC50 [10]: > 10 µM; Ratio IC50 [11]: > 5; Ratio IC50 [12]: > 5; IC50 [13]: > 10 µM; IC50 [5]: 0.389 µM |
| O=C(c1cnccn1)N1CCN(CCCNc2nnc(-c3ccccc3)c3c2cc2ccccn23)CC1 | 0.041 | 205 | 8.37 | IC50 [4]: > 100 µM; IC50 [5]: 6.7 µM |
| Cc1cc2c(NCCCN3CCN(C(=O)c4ccncc4)CC3)nnc(-c3cccc([N+](=O)[O-])c3)c2n1C | 52.2 | > 2 | > 100 |  |
| CCC(=O)N1CCN(CCCNc2nnc(-c3cccc(F)c3)c3c2cc2ccccn23)CC1 | 4.9 | > 20 | > 100 |  |
| Cc1cc2c(NCCCN3CCN(C(=O)c4csnn4)CC3)nnc(-c3cccc([N+](=O)[O-])c3)c2n1C | 0.977 | 50 | 48.6 |  |
| Cc1cc2c(NCCCN3CCN(C(=O)c4ccnnc4)CC3)nnc(-c3cccc([N+](=O)[O-])c3)c2n1C | 4.44 | 12 | 51.2 |  |
| N#Cc1cccc(-c2nnc(NCCCN3CCN(c4ncccn4)CC3)c3cc4ccccn4c23)c1 | 1.03 | 3 | 3.35 |  |
